Compounds with a hit are over-represented: about 4.8% of the library has one in this group of screens.
WT yeast gro inh – growth inhibition of WT yeast, mitochondrial fusion screen; AID 1362; actives 2.1% (n = 190,000); inhibition, % at 10 µM; mitochondrial fusion phenotypic screen, WT strain; in the data active = inhibition above about 58%; tested in S. cerevisiae
CSC inhib – blocks cancer stem cells | actives 1.1% (n = 300,000) | cancer stem cell-like cells viability, luminescence | inhibition, % at 7.5 µM; in the data active = inhibition above about 75%; tested in HMLE shEcad cells
T cruzi inh – blocks replication of Trypanosoma cruzi; T. cruzi beta-gal in NIH3T3, luminescence, 90 h; inhibition, % (test concentration not listed); actives 1.4% (n = 300,000);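 active = mean inhibition across valid replicates above about 55%, limit read from the data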;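 note: signal also drops with host cell toxicity which is not excluded here; 0% = plate median of DMSO wells and 100% = zero luminescence signal; higher percent means less beta-gal luminescence so fewer parasites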
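Test system: β-gal T. cruzi (Tulahuen C4) inside NIH/3T3 cells / Quantity: 5,000 cells/well / Measured by: luminescence from GalScreen with 0.05% NP40, read after 60 min / Medium: DMEM plus 2% FBS / Measure: parasite load inhibition, % / Reagent: Tulahuen C4 trypomastigotes, 5000/well / Schedule: co-culture of at least 90 h after 3 h attachment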
Beta apoptosis – blocks beta cell apoptosis; INS-1E cytokine-induced death, ATP luminescence, 48 h; percent of positive-control rescue, neutral wells zero; protection from apoptosis, % (test concentration not listed); actives 0.8% (n = 300,000);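 active = Every replicate reaches about 75%, or at least half do and their mean reaches it too, limit read from the data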;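 note: 0% = cytokine-treated negative control wells and 100% = positive control rescue; higher means more ATP so stronger rescue from cytokine killing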
Mot1-301 SUMO – blocks SUMOylation pathway, rescuing yeast Mot1-301 growth; S. cerevisiae Mot1-301 growth rescue, ATP luminescence, 38.5C; percent above DMSO median, 100 means doubled; growth rescue, % at 18.8 µM; actives 1% (n = 320,000); AID 2716;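 active = every valid replicate shows activation above 250% relative to neutral control wells; inactive = the rest, any valid replicate at or below 250%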;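 note: OY570 slx delta 5 strain wells were the positive control but not used for scaling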
Efflux pump mplx – antifungal efflux pump inhibition, Nile Red retention. actives 0.44% (n = 330,000). inhibition, % at 10 µM. S. cerevisiae Candida pump triplex. AID 485275;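 active = plate passing quality check with inhibition over a set limit, or well fluorescence over plate mean plus 4 SD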;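 note: Nile Red retained in pooled yeast measured as flow cytometry median fluorescence; 0% = buffer negative control and 100% = Enniatin B positive control; higher means more Nile Red kept so more efflux inhibition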
* hit, by the source's call; i = inactive; x = no result shown.

SMILES | WT yeast gro inh | CSC inhib | T cruzi inh | Beta apoptosis | Mot1-301 SUMO | Efflux pump mplx
O=C(Nc1ccc(N2CCCCCC2)cc1)c1cccc(S(=O)(=O)N2CCOCC2)c1 | x | x | x | 18 | -6 | 0
Clc1ccc(/C=N/NC(=Nc2ccccc2)c2ccccn2)c(Cl)c1 | 74* | 5 | 28 | 10 | 3 | 0
Cc1nn(Cc2ccc(F)cc2)c(Cl)c1/C=N/NC(=O)c1ccccc1 | -10 | 60 | 66* | 2 | 9 | 0
CC(C)(CNc1ccc([N+](=O)[O-])cc1C#N)N1CCOCC1 | -7 | 0 | 5 | 1 | 110 | 0
COCc1c(Br)c(C)nc(OCC(=O)N/N=C/c2cc(C)n(-c3ccc([N+](=O)[O-])cc3)c2C)c1C#N | -8 | 6 | 63* | -4 | -5 | 0
CCOc1cccc(-c2nn(-c3ccccc3)cc2/C=C(/C#N)C(=O)NCCCn2ccnc2)c1 | 60* | -9 | 28 | 12 | 32 | 0
O=C(Oc1ccc2ccc(=O)oc2c1)c1ccco1 | x | 0 | 64* | 0 | 13 | 0
CC(=O)N1CCc2c(sc(NC(=O)c3ccc([N+](=O)[O-])o3)c2C#N)C1 | -1 | x | -18 | x | x | x
CCCOC(=O)c1c(NC(=O)/C=C/c2cnn(C)c2C)sc(C(=O)OCC)c1C | 56 | x | 1 | 15 | 212 | 0
CCOC(=O)c1nnc(-c2ccccc2)nc1N1CCSCC1 | -25 | -4 | 3 | 1 | 1 | 0
COc1ccc(/C=C/C(=O)c2cc(Br)ccc2OC(=O)c2ccco2)cc1OC | 65* | 11 | -6 | 1 | 14 | 0
Cc1nn(-c2ccccc2)c2sc(C(=O)OCC(=O)N3CCCCC3)cc12 | x | -8 | -2 | -3 | -11 | 0
O=C(NC1=C(Nc2ccc(Cl)cc2)C(=O)c2ccccc2C1=O)c1ccccc1 | 79* | 42 | 5 | 117* | 18 | -1
CN1CCN(c2nc(-c3ccc(Br)cc3)nnc2-c2ccccc2)CC1 | 27 | 15 | 65* | 7 | -23 | 0
CCCCc1nc(N2CCN(C(=O)c3ccco3)CC2)c(C#N)c2c1CCCC2 | x | 119* | 38 | 18 | -6 | 0
CC(C)(C)OC(=O)N1CCC(NC(=O)c2[nH]cnc2C(=O)Nc2ccc(Cl)cc2)CC1 | x | 89* | x | -8 | 41 | 0
CC(=O)Nc1cccc(OCC(=O)NC(C)c2ccc3ccccc3c2)c1 (stereo unspecified) | x | -2 | 6 | -1 | 228 | 0
CC(C)(C)c1ccc(NC(=O)CN2C(=O)NC(C)(C3CC3)C2=O)cc1 (stereo unspecified) | x | -6 | x | -4 | 115 | 0
Cc1ccc(S(=O)(=O)N2[C@@H](c3ccc(F)cc3)C(C(=O)O)=CC[C@H]2c2cccs2)cc1 | x | 7 | x | -3 | -2 | 0
Cc1cc(NC(=O)c2cc(-c3ccncc3)nc3ccccc23)ccc1Br | x | 86* | x | 11 | 0 | 0
CCOC(=O)c1nn(-c2ccccc2)c(=O)c2c(N)scc12 | 7 | 21 | x | -6 | 332* | 0
CC1(C)CC2CC(C)(CN2S(=O)(=O)c2ccc(C(=O)Nc3ccc(Cl)c(S(=O)(=O)N4CCOCC4)c3)cc2)C1 (stereo unspecified) | 13 | 19 | 63* | 2 | -1 | 0
CCCc1ccc(Oc2cc(N3CCOCC3)nc(-c3ccccc3)n2)cc1 | x | 36 | -4 | 2 | -12 | 0
CN(C)CCCN(C(=O)CCc1ccccc1)c1nc2c(F)cccc2s1 | 60* | -6 | 58* | -1 | 85 | 0
CCn1c(SCc2cccc(F)c2)nc2c(c1=O)SCC2 | 13 | 5 | 33 | -4 | 1 | 0
SMILES | WT yeast gro inh | CSC inhib | T cruzi inh | Beta apoptosis | Mot1-301 SUMO | Efflux pump mplx
O=C(CSc1cccc[n+]1[O-])Nc1ccccc1C(F)(F)F | x | -4 | x | -7 | -3 | 0
S=c1[nH]c(-c2ccccc2)cn1/N=C/c1cccc2ccccc12 | 75* | 59 | 15 | 6 | -24 | 0
COc1ccc(SCCc2ccncc2)cc1 | -10 | -6 | 70* | 8 | 46 | 0
O=C(COc1ccccc1)NNc1c2ccccc2nc2ccccc12 | 42 | -11 | 0 | 0 | 202 | 0
CCS(=O)(=O)NCC(c1cccnc1)N1CCN(c2ccc(OC)cc2)CC1 (stereo unspecified) | -10 | -12 | 58* | -6 | 91 | 0
OC1CCCN(Cc2ccc3ccc4cccc5ccc2c3c45)C1 (stereo unspecified) | 16 | 35 | 50 | 54 | -1 | 0
COc1ccc(C(=O)N2CCN(c3ccc(C(C)=O)cc3)CC2)cc1S(=O)(=O)N1CCCC1 | x | -1 | x | 2 | 1 | 0
COc1ccc(CCNC(=O)C2CCCN(S(C)(=O)=O)C2)cc1 (stereo unspecified) | x | -8 | -24 | -1 | -6 | 0
O=C(CSc1nnnn1-c1ccccc1)Nc1ccc(N2CCOCC2)c(Cl)c1 | 10 | 9 | 10 | -3 | -11 | 0
Cc1ccc(CNC(=O)CN(Cc2ccccc2)S(C)(=O)=O)cc1 | 0 | -5 | -8 | 0 | 9 | 0
CC(C)Cc1ccc(C(C)C(=O)OCC(=O)c2c[nH]c3ccccc23)cc1 (stereo unspecified) | 69* | 27 | 1 | -4 | -3 | 0
COC(=O)c1cc(C(=O)c2c(C)cc3ccccn23)cc([N+](=O)[O-])c1 | x | x | 18 | 5 | -10 | 0
Nc1ccc(N=Nc2ccccc2)c2ccccc12 | x | 81* | 15 | 9 | 89 | 0
Cc1ccc(S(=O)(=O)NC(C)(C)CSc2ccccn2)cc1 | 3 | -2 | 10 | -8 | x | 0
Cc1nc(C(=O)Nc2ccc(Cl)cc2)sc1C1(C)CC(c2cccc([N+](=O)[O-])c2)=NO1 (stereo unspecified) | x | 5 | 66* | 14 | -17 | 0
CC(C)(CN1CCN(Cc2ccccc2)CC1)NS(=O)(=O)c1ccccc1 | x | 76* | 37 | 4 | -3 | 0
Cc1ccccc1C(=O)NCCN1CCOCC1 | -6 | -11 | -15 | -5 | -3 | 0
COc1ccc(/C=C2\CCCc3c2nc2ccccc2c3C(=O)OCC(=O)c2c(N)n(C)c(=O)n(C)c2=O)cc1 | 9 | 9 | 68* | 11 | -22 | -1
COc1ccc2cc3cc(C(=O)NCc4ccc5c(c4)OCO5)oc3nc2c1 | 12 | 1 | 9 | -7 | 53 | 0
CCOc1ccc(CSC2=NCCN2)cc1[N+](=O)[O-] | -2 | 32 | 42 | 0 | i | 0
O=C(COC(=O)c1ccc(Cl)nc1)NCCC1=CCCCC1 | -14 | -12 | -10 | -5 | -12 | 0
Fc1ccc(COc2ccccc2C(=S)N2CCCC2)cc1 | 27 | -9 | 0 | 2 | 8 | 0

Assay outcomes from PubChem.
